Activity calls are given as the source filed them.
Experiments:
Mus musculus [1] = assay: Antinociceptive effect in intrathecally dosed wild type ICR-CD1 mouse after 20 mins in presence of NTI; format: functional
How it was run: (§1)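 Wild-type male ICR-CD1 mice dosed intrathecally in 5 μl (≤1% DMSO) with antagonist timed to peak with agonist: NTI 5 nmol/mouse or nor-BNI 2.5 nmol/mouse, each 20 min peak time.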

Mus musculus [2] = assay: Antinociceptive effect in intracerebroventricular dosed ICR-CD1 mouse by tail flick test; format: functional
How it was run: (§2)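 Male ICR-CD1 mice (17–25 g), conscious, given compound i.c.v. in 5 μl (stock in 10% DMSO, diluted to ≤1% DMSO). Radiant-heat tail-flick latency, 10 s cutoff; %MPE = (test−control)/(10−control)×100. Peak time from time course at 10, 20, 30, 60 min. ≥3 groups of 8–10 mice per dose-response curve, each mouse used once; ED50 with 95% CI by nonlinear regression.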

Mus musculus [3] = assay: Antinociceptive effect in intrathecally dosed ICR-CD1 mouse assessed as peak time effect by tail flick test; format: functional
How it was run: (§3)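 Male ICR-CD1 mice (17–25 g), conscious, dosed intrathecally in 5 μl (10% DMSO stock diluted to ≤1% DMSO). Radiant-heat tail-flick; %MPE = (test−control)/(10−control)×100 with 10 s cutoff. Peak antinociception located by time course at 10, 20, 30, 60 min. ≥3 groups of 8–10 mice per curve, mice used once; ED50 with 95% CI by nonlinear regression.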

[4] = target: Delta-type opioid receptor (Homo sapiens) (UniProt P41143); assay: Agonist activity at human delta opioid receptor expressed in HEK cells assessed as induction of intracellular calcium release by FLIPR assay; format: functional, cell-based; conditions: HEK293
Delta-type opioid receptor (Homo sapiens), sequence (P41143 whole entry): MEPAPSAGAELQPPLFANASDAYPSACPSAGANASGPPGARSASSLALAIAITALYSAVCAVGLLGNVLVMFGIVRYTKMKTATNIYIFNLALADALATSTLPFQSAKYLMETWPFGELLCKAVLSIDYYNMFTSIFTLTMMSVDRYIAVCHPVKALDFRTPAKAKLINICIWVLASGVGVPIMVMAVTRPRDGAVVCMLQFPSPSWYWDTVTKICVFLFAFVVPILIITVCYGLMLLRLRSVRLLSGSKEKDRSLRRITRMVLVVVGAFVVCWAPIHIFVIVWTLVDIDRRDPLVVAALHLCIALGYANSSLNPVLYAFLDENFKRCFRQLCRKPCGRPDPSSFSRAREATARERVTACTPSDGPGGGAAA
How it was run: (§4)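 HEK-293 cells stably carrying chimeric Δ6-Gαqi4-myr (zeocin selection, DMEM+10% FBS, 37 °C, 10% CO2) transiently transfected with opioid receptor DNA (200 ng/20,000 cells); seeded 24 h later; day 3 loaded with Ca2+ dye 60 min at 37 °C. After 30 s equilibration, ligand added over a concentration range; fluorescence read; ΔRFU (max−min) per concentration fitted by nonlinear regression; peak effect recorded; ≥3 independent runs, 4 internal replicates.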

Mus musculus [5] = assay: Toxicity in intrathecally dosed ICR-CD1 mouse assessed as dose tolerance after 24 hrs; format: organism-based; conditions: in vivo, icv_or_intrathecal
How it was run: (§5)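 Acute 24 h tolerance in male ICR-CD1 mice by i.c.v. or i.t. route: highest (ED80–90) dose of the day-1 dose-response curve repeated on the same mice 24 h later; tail-flick %MPE compared between days; no significant difference taken as not tolerant.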

Mus musculus [6] = assay: Antinociceptive effect in intrathecally dosed ICR-CD1 mouse by tail flick test; format: functional; how it was run: as §3
Mus musculus [7] = assay: Antinociceptive effect in intrathecally dosed wild type ICR-CD1 mouse after 20 mins in presence of nor-BNI; format: functional; how it was run: as §1
Mus musculus [8] = assay: Antinociceptive effect in intrathecally dosed MOR-KO mouse; format: functional, organism-based
How it was run: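 MOR-KO mice, 13–15 weeks old, equal males and females, eight per group, given compound intrathecally in 5 μl (≤1% DMSO); antinociception scored by radiant-heat tail-flick as %MPE with 10 s cutoff.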

[9] = target: Opioid receptors; delta & kappa (Homo sapiens) (UniProt P41145+P41143); assay: Agonist activity at human delta-kappa opioid receptor expressed in HEK cells assessed as induction of intracellular calcium release by FLIPR assay; format: functional, cell-based; conditions: HEK293; how it was run: as §4
Opioid receptors; delta & kappa (Homo sapiens), sequence (P41143 whole entry, looked up): as the sequence (P41143 whole entry) above
Opioid receptors; delta & kappa (Homo sapiens), sequence (P41145 whole entry, looked up): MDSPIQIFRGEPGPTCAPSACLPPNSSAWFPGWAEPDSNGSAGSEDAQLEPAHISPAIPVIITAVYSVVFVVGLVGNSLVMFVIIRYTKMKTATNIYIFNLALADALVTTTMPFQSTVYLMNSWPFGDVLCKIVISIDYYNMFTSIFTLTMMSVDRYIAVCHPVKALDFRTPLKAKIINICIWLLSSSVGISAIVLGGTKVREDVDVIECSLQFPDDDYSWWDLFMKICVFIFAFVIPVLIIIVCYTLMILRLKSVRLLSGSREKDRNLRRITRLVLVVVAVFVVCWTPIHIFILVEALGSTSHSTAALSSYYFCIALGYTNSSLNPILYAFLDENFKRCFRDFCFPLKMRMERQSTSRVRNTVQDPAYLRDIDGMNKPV

[10] = target: Opioid receptors; mu & kappa (Homo sapiens) (UniProt P41145+P35372); assay: Agonist activity at human mu-kappa opioid receptor expressed in HEK cells assessed as induction of intracellular calcium release by FLIPR assay; format: functional, cell-based; conditions: HEK293; how it was run: as §4
Opioid receptors; mu & kappa (Homo sapiens), sequence (P35372 whole entry, looked up): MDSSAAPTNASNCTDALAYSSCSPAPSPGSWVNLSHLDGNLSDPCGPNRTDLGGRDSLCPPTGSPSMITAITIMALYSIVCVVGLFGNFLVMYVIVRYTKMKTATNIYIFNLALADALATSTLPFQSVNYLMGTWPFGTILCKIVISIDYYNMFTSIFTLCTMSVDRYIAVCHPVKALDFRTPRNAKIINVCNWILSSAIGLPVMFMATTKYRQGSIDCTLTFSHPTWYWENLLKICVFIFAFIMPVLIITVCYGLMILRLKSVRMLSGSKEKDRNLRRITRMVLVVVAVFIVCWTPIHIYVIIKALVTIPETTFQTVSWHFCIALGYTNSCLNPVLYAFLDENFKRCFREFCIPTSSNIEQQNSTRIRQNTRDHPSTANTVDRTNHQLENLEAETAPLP
Opioid receptors; mu & kappa (Homo sapiens), sequence (P41145 whole entry, looked up): as the sequence (P41145 whole entry, looked up) above

Mus musculus [11] = assay: Toxicity in intracerebroventricular dosed ICR-CD1 mouse assessed as dose tolerance after 24 hrs; format: organism-based; conditions: in vivo, icv_or_intrathecal; how it was run: as §5
Mus musculus [12] = assay: Antinociceptive effect in intracerebroventricular dosed ICR-CD1 mouse assessed as peak time effect by tail flick test; format: functional; how it was run: as §2
[13] = target: Opioid receptors; mu & delta (Homo sapiens) (UniProt P41143+P35372); assay: Agonist activity at human mu-delta opioid receptor expressed in HEK cells assessed as induction of intracellular calcium release by FLIPR assay; format: functional, cell-based; conditions: HEK293; how it was run: as §4
Opioid receptors; mu & delta (Homo sapiens), sequence (P35372 whole entry, looked up): as the sequence (P35372 whole entry, looked up) above
Opioid receptors; mu & delta (Homo sapiens), sequence (P41143 whole entry, looked up): as the sequence (P41143 whole entry) above

## O=C(N[C@@H]1CC[C@@]2(O)[C@H]3Cc4ccc(O)c5c4[C@@]2(CCN3CC2CC2)[C@H]1O5)c1ccc2cc(F)ccc2c1
Mus musculus [1]
  ED50: 5 nmol
Mus musculus [2]
  MPE: <=60%
Mus musculus [3]
  Time: 20 min
[4]
  Activity: Active
Mus musculus [5]
  Activity: Non-toxic
Mus musculus [6]
  ED50: 81.1 pmol
Mus musculus [7]
  ED50: 2.5 nmol
Mus musculus [8]
  Activity: inactive

## O=C(N[C@@H]1CC[C@@]2(O)[C@H]3Cc4ccc(O)c5c4[C@@]2(CCN3CC2CC2)[C@H]1O5)c1cccc2ccccc12
Mus musculus [2]
  MPE: <=60%
[9]
  Activity: Active
Mus musculus [6]
  ED50: 20.9 pmol
[10]
  Activity: Active
Mus musculus [11]
  Activity: Toxic

## COc1cc2ccccc2cc1C(=O)N[C@@H]1CC[C@@]2(O)[C@H]3Cc4ccc(O)c5c4[C@@]2(CCN3CC2CC2)[C@H]1O5
Mus musculus [2]
  ED50: 312.4 pmol
Mus musculus [3]
  Time: 5 min
[4]
  Activity: Active
Mus musculus [5]
  Activity: Non-toxic
Mus musculus [6]
  ED50: 115.1 pmol
Mus musculus [11]
  Activity: Toxic

## COc1ccc2cc(C(=O)N[C@@H]3CC[C@@]4(O)[C@H]5Cc6ccc(O)c7c6[C@@]4(CCN5CC4CC4)[C@H]3O7)ccc2c1
Mus musculus [2]
  MPE: <=60%
Mus musculus [12]
  Time: 10 min
Mus musculus [3]
  Time: 5 min
Mus musculus [6]
  MPE: <=60%

## CN(C(=O)c1ccc2ccccc2c1)[C@@H]1CC[C@@]2(O)[C@H]3Cc4ccc(O)c5c4[C@@]2(CCN3CC2CC2)[C@H]1O5
Mus musculus [2]
  MPE: <=60%
[4]
  Activity: Active
Mus musculus [6]
  MPE: <=60%
[10]
  Activity: inactive

## O=C(N[C@H]1CC[C@@]2(O)[C@H]3Cc4ccc(O)c5c4[C@@]2(CCN3CC2CC2)[C@H]1O5)c1ccc2ccccc2c1
Mus musculus [2]
  MPE: <=60%
Mus musculus [6]
  MPE: <=60%
[10]
  Activity: inactive

## O=C(N[C@@H]1CC[C@@]2(O)[C@H]3Cc4ccc(O)c5c4[C@@]2(CCN3CC2CC2)[C@H]1O5)c1cccc2ncccc12
Mus musculus [2]
  MPE: <=60%
[4]
  Activity: inactive
Mus musculus [6]
  MPE: <=60%

## O=C(N[C@@H]1CC[C@@]2(O)[C@H]3Cc4ccc(O)c5c4[C@@]2(CCN3CC2CC2)[C@H]1O5)c1nccc2ccccc12
Mus musculus [2]
  ED50: 2070 pmol
Mus musculus [12]
  Time: 10 min
Mus musculus [3]
  Time: 20 min
[13]
  Activity: Active
[4]
  Activity: inactive
Mus musculus [5]
  Activity: Non-toxic
Mus musculus [6]
  ED50: 1408 pmol
[10]
  Activity: Active

## Cl.O=C(N[C@@H]1CC[C@@]2(O)[C@H]3Cc4ccc(O)c5c4[C@@]2(CCN3CC2CC2)[C@H]1O5)c1ccc2ccccc2c1
Mus musculus [2]
  ED50: 2060 pmol
Mus musculus [12]
  Time: 20 min
Mus musculus [3]
  Time: 5 min
Mus musculus [5]
  Activity: Non-toxic
Mus musculus [6]
  ED50: 18.7 pmol
[10]
  Activity: Active
Mus musculus [11]
  Activity: Toxic

## O=C(N[C@@H]1CC[C@@]2(O)[C@H]3Cc4ccc(O)c5c4[C@@]2(CCN3CC2CC2)[C@H]1O5)c1cnc2ccccc2n1
Mus musculus [2]
  ED50: 757.2 pmol
Mus musculus [3]
  Time: 5 min
[13]
  Activity: Active
[4]
  Activity: inactive
Mus musculus [5]
  Activity: Non-toxic
Mus musculus [6]
  ED50: 50.8 pmol
[10]
  Activity: Active

From ChEMBL document CHEMBL2069268, “Opioid activity of spinally selective analogues of N-naphthoyl-β-naltrexamine in HEK-293 cells and mice” (J Med Chem, 2012)
